The values below come from ChEMBL document CHEMBL4814057, “4-4-(Anilinomethyl)-3-[4-(trifluoromethyl)phenyl]-1H-pyrazol-1-ylbenzoic acid derivatives as potent anti-gram-positive bacterial agents” (Eur J Med Chem, 2021).

Converted amounts (≈) assume the structure as drawn. The source made the active and inactive calls.

In assay [1] the test system is Staphylococcus aureus. The experiment in a line: Inhibition of lipid synthesis in Staphylococcus aureus ATCC 29213 at 8 times MIC measured by liquid scintillation counter. It counts as functional. In short, it runs like this:
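Early-exponential S. aureus ATCC 29213 in CAMHBII exposed to drug at 8x MIC in triplicate tubes. Lipids extracted with chloroform/water. Organic phase dried and counted by liquid scintillation.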

Assay [2] concerns Staphylococcus aureus. The experiment in a line: Antimicrobial activity against methicillin-sensitive Staphylococcus aureus clinical isolate 1088626 by CLSI-based broth microdilution assay. The format is functional.
For assay [3], the system named is Enterococcus faecium. The experiment in a line: Antimicrobial activity against vancomycin-resistant Enterococcus faecium ATCC 700221 assessed as bacterial growth inhibitions by CLSI protocol based microdilution method. It counts as functional. Background: Broth dilution looks for growth in wells or tubes with falling amounts of substance.
The test system of assay [4] is Enterococcus faecium. The experiment in a line: Antimicrobial activity against vancomycin-resistant Enterococcus faecium clinical isolate 1088168 by CLSI-based broth microdilution assay. It counts as functional.
The subject of assay [5] is Staphylococcus aureus. The experiment in a line: Antibiofilm activity against Staphylococcus aureus UAMS-1 assessed as destruction catheter-associated biofilm formation measured after 48 hrs (reference value: 1.53 x 10^8). It counts as functional. An outline of the steps: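 Plasma-coated catheters colonised for 24 h at 37 °C with gentle shaking, starting from ~1 × 10^7 CFU of MSSA UAMS-1 in biofilm medium (TSB plus glucose and NaCl). […] Medium renewed at 24 h. Catheters (n = 3) sonicated at 48 h and plated on TSA for CFU per catheter.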

The subject of assay [6] is Staphylococcus aureus. The experiment in a line: Antimicrobial activity against methicillin-resistant Staphylococcus aureus ATCC 700699 assessed as bacterial growth inhibitions by CLSI protocol based microdilution method. The format is functional.
Assay [7] deals with Staphylococcus aureus. The experiment in a line: Antibacterial activity against vancomycin-intermediate susceptible Staphylococcus aureus ATCC 25923 assessed as bacterial growth inhibition by measuring fold increase in MIC between 8 passages by broth dilution method. It counts as functional.
Assay [8] deals with Enterococcus faecium. The experiment in a line: Antimicrobial activity against vancomycin-resistant Enterococcus faecium clinical isolate 1094112 by CLSI-based broth microdilution assay. The format is functional.
Assay [9] deals with Staphylococcus aureus. The experiment in a line: Antimicrobial activity against methicillin-resistant Staphylococcus aureus clinical isolate 1088610 by CLSI-based broth microdilution assay. It counts as functional.
Assay [10] concerns Staphylococcus aureus. The experiment in a line: Antimicrobial activity against methicillin-resistant Staphylococcus aureus clinical isolate 1088888 by CLSI-based broth microdilution assay. The format is functional.
In the next assay the test system is Enterococcus faecalis. The experiment in a line: Antimicrobial activity against vancomycin-susceptible Enterococcus faecalis ATCC 29212 assessed as bacterial growth inhibitions by CLSI protocol based microdilution method.
The test system of assay [11] is Staphylococcus aureus. The experiment in a line: Antimicrobial activity against methicillin-sensitive Staphylococcus aureus clinical isolate 1088105 by CLSI-based broth microdilution assay. It counts as functional.
Assay [12] relates to Enterococcus faecium. The experiment in a line: Antimicrobial activity against vancomycin-resistant Enterococcus faecium clinical isolate 1088051 by CLSI-based broth microdilution assay. The format is functional.
In assay [13] the test system is Enterococcus faecium. The experiment in a line: Antimicrobial activity against vancomycin-resistant Enterococcus faecium clinical isolate 1088925 by CLSI-based broth microdilution assay. The format is functional.
Assay [14] concerns Enterococcus faecium. The experiment in a line: Antimicrobial activity against vancomycin-resistant Enterococcus faecium clinical isolate 1091720 by CLSI-based broth microdilution assay. It counts as functional.
Assay [15] has as its system Staphylococcus aureus. The experiment in a line: Antimicrobial activity against methicillin-resistant Staphylococcus aureus clinical isolate 1089106 by CLSI-based broth microdilution assay. It counts as functional.
For assay [16], the system named is Staphylococcus aureus. The experiment in a line: Antimicrobial activity against Staphylococcus aureus ATCC 29213 assessed as inhibition of cell wall synthesis at 8 times MIC measured by liquid scintillation counter. It counts as functional. In short, it runs like this:
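Early-exponential S. aureus ATCC 29213 resuspended in M9 minimal medium. Drug added at 8x MIC, pre-incubated 30 min at 37 °C. [14C]N-acetylglucosamine (0.4 µCi/reaction) added, 45 min at 37 °C. Stopped with 8% SDS, heated 95 °C for 30 min, spotted onto nitrocellulose filters, washed with 0.1% SDS. Counted by liquid scintillation. Triplicate.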

Assay [17] has as its system Staphylococcus aureus. The experiment in a line: Antimicrobial activity against methicillin-susceptible Staphylococcus aureus ATCC 25923 assessed as bacterial growth inhibitions by CLSI protocol based microdilution method. The format is functional.
In another assay the test system is Bacillus subtilis. The experiment in a line: Antimicrobial activity against Bacillus subtilis ATCC 6623 assessed as bacterial growth inhibitions by CLSI protocol based microdilution method. It counts as functional. In short, it runs like this:
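Broth microdilution starting at 50 µg/ml with 2-fold serial dilutions; run in triplicate.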

For assay [18], the system named is Staphylococcus aureus. The experiment in a line: Antibacterial activity against methicillin resistant Staphylococcus aureus ATCC 700699 persisters assessed as reduction in viability at 64 times MIC by colony counting method. The format is functional, organism-based. In short, it runs like this: (§1)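 Stationary-phase S. aureus from overnight CAMHB culture (35 °C, 200 rpm), washed thrice in PBS, diluted to ~5 × 10^8 CFU/ml. Incubated with antibiotic at 35 °C, 200 rpm. Aliquots taken at set times, washed, serially diluted in PBS, drop-plated (6 × 6) on TSA with 5% sheep blood. Colonies counted after 18–20 h at 35 °C. Triplicates.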

The subject of assay [19] is Staphylococcus aureus. The experiment in a line: Antimicrobial activity against methicillin-resistant Staphylococcus aureus clinical isolate 1088064 by CLSI-based broth microdilution assay. The format is functional.
Assay [20] has as its system Staphylococcus aureus. The experiment in a line: Antimicrobial activity against methicillin-sensitive Staphylococcus aureus ATCC 29213 by CLSI-based broth microdilution assay. The format is functional.
The subject of assay [21] is Staphylococcus aureus. The experiment in a line: Antimicrobial activity against antibiotic-resistant Staphylococcus aureus BM-2312 assessed as bacterial growth inhibitions by CLSI protocol based microdilution method. It counts as functional.
Assay [22] deals with Enterococcus faecium. The experiment in a line: Antimicrobial activity against vancomycin-resistant Enterococcus faecium clinical isolate 1091282 by CLSI-based broth microdilution assay. The format is functional.
For assay [23], the system named is Enterococcus faecium. The experiment in a line: Antimicrobial activity against vancomycin-resistant Enterococcus faecium clinical isolate 1088228 by CLSI-based broth microdilution assay. It counts as functional.
The test system of assay [24] is Enterococcus faecium. The experiment in a line: Antimicrobial activity against vancomycin-resistant Enterococcus faecium clinical isolate 1091563 by CLSI-based broth microdilution assay. The format is functional.
Assay [25] concerns Staphylococcus aureus. The experiment in a line: Antibacterial activity against methicillin resistant Staphylococcus aureus ATCC 700699 persisters assessed as reduction in viability at 16 times MIC by colony counting method. It counts as functional, organism-based. An outline of the steps:
as §1

Assay [26] concerns Enterococcus faecium. The experiment in a line: Antimicrobial activity against vancomycin-resistant Enterococcus faecium clinical isolate 1089544 by CLSI-based broth microdilution assay. The format is functional.
Assay [27] has as its system Enterococcus faecium. The experiment in a line: Antimicrobial activity against vancomycin-resistant Enterococcus faecium clinical isolate 1100440 by CLSI-based broth microdilution assay. The format is functional.

`C/C=C/C/C=C/CCC(=O)[C@H]1O[C@H]1C(N)=O` [CERULENIN]: the “inhibition (INH)” value in the assay with Staphylococcus aureus [1] is recorded as 71.9%.
The term MIC denotes the smallest concentration in the dilution series that meets the test's criterion for growth inhibition. Take `CN[C@H](CC(C)C)C(=O)N[C@H]1C(=O)N[C@@H](CC(N)=O)C(=O)N[C@H]2C(=O)N[C@H]3C(=O)N[C@H](C(=O)N[C@H](C(=O)O)c4cc(O)cc(O)c4-c4cc3ccc4O)[C@H](O)c3ccc(c(Cl)c3)Oc3cc2cc(c3O[C@@H]2O[C@H](CO)[C@@H](O)[C@H](O)[C@H]2O[C@H]2C[C@](C)(N)[C@H](O)[C@H](C)O2)Oc2ccc(cc2Cl)[C@H]1O` [VANCOMYCIN]: the MIC was 0.25 µg/mL (≈ 0.173 µM) against Staphylococcus aureus [2]; > 50 µg/mL in the assay with Enterococcus faecium [3]; > 64 µg/mL against Enterococcus faecium [4]; 3.12 µg/mL (≈ 2.15 µM) in the assay with Staphylococcus aureus [6]; > 64 µg/mL with Enterococcus faecium [8]; 64 µg/mL (≈ 44.2 µM) against Staphylococcus aureus [9]. For the same molecule, the MIC in the assay on Staphylococcus aureus [10] is > 64 µg/mL; in the assay on Enterococcus faecalis, 3.12 µg/mL (≈ 2.15 µM); against Staphylococcus aureus [11], 0.25 µg/mL (≈ 0.173 µM); with Enterococcus faecium [12] it was 64 µg/mL (≈ 44.2 µM); with Enterococcus faecium [13], > 64 µg/mL; in the assay on Enterococcus faecium [14], 64 µg/mL (≈ 44.2 µM). Besides, the MIC against Staphylococcus aureus [15] was 64 µg/mL (≈ 44.2 µM); in the assay on Staphylococcus aureus [17], 0.78 µg/mL (≈ 0.538 µM); with Bacillus subtilis, 0.19 µg/mL (≈ 0.131 µM); in the assay with Staphylococcus aureus [19] it was 64 µg/mL (≈ 44.2 µM); with Staphylococcus aureus [20], 0.25 µg/mL (≈ 0.173 µM); in the assay on Staphylococcus aureus [21], 0.78 µg/mL (≈ 0.538 µM). Further, the MIC was > 64 µg/mL against Enterococcus faecium [22]; > 64 µg/mL against Enterococcus faecium [23]; 64 µg/mL (≈ 44.2 µM) in the assay on Enterococcus faecium [24]; > 64 µg/mL in the assay with Enterococcus faecium [26]; > 64 µg/mL against Enterococcus faecium [27]. For the same molecule, in the assay with Staphylococcus aureus [5], the Activity was 1.16 10^7CFU. The result in the assay with Staphylococcus aureus [7], with Staphylococcus aureus [18] and with Staphylococcus aureus [25] was inactive. Besides, the “inhibition (INH)” value in the assay with Staphylococcus aureus [16] stood at 87.3%.
